For series [1], the system named is PBMC. The series is described as follows: Immunomodulatory activity in human PBMC assessed as inhibition of phytohemagglutinin-induced T-cell proliferation at 12.5 ug/mL after 72 hrs by [3H]thymidine incorporation assay. The series is classed as functional. The essentials:
(§1)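 PBMCs were isolated from heparinized venous blood of a healthy adult donor by Ficoll–Hypaque gradient. Cells at 5 × 10^5 cells/mL were stimulated with PHA 5 µg/mL, with compounds at 3.1–100 µg/mL final, in triplicate. Incubation was 72 h at 37 °C in 5% CO2, then a 0.5 µCi/well [3H]thymidine pulse for 18 h further. Incorporation was counted by liquid scintillation as mean CPM.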
(Uptake of a labelled nucleoside into DNA is a usual measure of proliferation.)

The subject of series [2] is Neutrophil. As to the kind of experiment: Immunomodulatory activity in polymorphoneutrophils assessed as suppression of phagocytosis activity 30 mins by luminol-enhanced chemiluminescence assay. The class given is functional, cell-based. The method in brief: (§2)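 Luminol-enhanced chemiluminescence was run on neutrophils (1 × 10^7) or monocytes (1 × 10^6) in HBSS with Ca/Mg. Cells were preincubated 30 min with compound (3.1–50 µg/mL), then zymosan (20 mg/mL stock) and luminol (7 × 10^-5 M stock) were added, to 0.2 mL final. HBSS alone served as control. Fifty luminometer scans were taken at 30 s intervals, with readings expressed relative to untreated control.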

A short description of series [3]: Immunomodulatory activity in MNC assessed as suppression of phagocytosis activity after 30 mins by luminol-enhanced chemiluminescence assay. The class given is functional. The method in brief:
as §2

Series [4] can be described thus: Cytotoxicity against MDBK cells at 50 ug/mL after 72 hrs by MTT assay. The series is classed as cell-based, Bos taurus. The note with it: cattle. The method in brief:
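MDBK adherent cells at 2 × 10^5 cells/mL were exposed to serial compound dilutions (0.195–50 µg/mL), with viability examined after 72 h. MTT (2 mg/mL) was added for 2–3 h at 37 °C. Cells were washed with PBS and the formazan dissolved in DMSO, with 15 min agitation at 37 °C. Absorbance was read at 540 nm, and viability was taken as the OD ratio to control.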
In general terms: Formazan colour is commonly taken as a measure of viable cells.

Series [5] can be described thus: Cytotoxicity against MNC at 3.1 to 50 ug/mL.
Series [6] can be described thus: Cytotoxicity against polymorphoneutrophils at 3.1 to 50 ug/mL. The series is classed as cell-based. The note with it: neutrophil.
The subject of series [7] is PBMC. The series is described as follows: Immunomodulatory activity in human PBMC assessed as phytohemagglutinin-stimulated IL2 release at 0.5 to 16 ug/mL after 18 hrs by ELISA. The series is classed as functional. The method in brief: (§3)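 Donor PBMCs were Ficoll-isolated and cultured in RPMI-1640 with 10% AB human serum, at 10^5 cells/well, with or without PHA 1.25 µg/mL. Compounds were tested at 16, 4, 1 and 0.5 µg/mL for 18 h at 37 °C in 5% CO2. Supernatants were cleared by 1000g centrifugation at 4 °C. IL-2, IL-4 and IFN-γ were measured by ELISA kit.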
On the technique in general: In an ELISA, binding on a coated surface is turned into a signal by an enzyme label.

Series [8] relates to PBMC. The series is described as follows: Immunomodulatory activity in human PBMC assessed as phytohemagglutinin-stimulated IL4 release at 0.5 to 16 ug/mL after 18 hrs by ELISA. The series is classed as functional. The method in brief: as §3
Series [9] concerns PBMC. As to the kind of experiment: Immunomodulatory activity in human PBMC assessed as phytohemagglutinin-stimulated IFN-gamma release at 0.5 to 16 ug/mL after 18 hrs by ELISA. The class given is functional. The method in brief:
as §3

Series [10] concerns PBMC. The series is described as follows: Immunomodulatory activity in human PBMC assessed as inhibition of phytohemagglutinin-stimulated IL2 release at 0.5 ug/mL after 18 hrs by ELISA. The class given is functional. The method in brief:
as §3

The subject of series [11] is PBMC. The series is described as follows: Immunomodulatory activity in human PBMC assessed as inhibition of phytohemagglutinin-stimulated IFN-gamma release at 0.5 ug/mL after 18 hrs by ELISA. The class given is functional. The essentials:
as §3

Series [12] deals with PBMC. As to the kind of experiment: Immunomodulatory activity in human PBMC assessed as inhibition of phytohemagglutinin-stimulated IL4 release at 1 ug/mL after 18 hrs. The class given is functional. The method in brief:
as §3

Series [13] relates to Neutrophil. As to the kind of experiment: Immunomodulatory activity in polymorphoneutrophils assessed as inhibition of fMLP-induced cellular chemotaxis at 2.5 to 25 ug/mL after 1 hr using hematoxylin staining by light microscopy. The class given is functional. The essentials:
(§4)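 PMN chemotaxis was measured in a modified Boyden chamber. fMLP (10^-8 M) was placed in the lower well, separated by a cellulose filter (2 µm pores). 5 × 10^4 cells in HBSS with Ca/Mg went in the upper well, with compounds at 2.5, 5 or 25 µg/mL, in duplicate. The DMSO:HBSS (1:1) buffer served as control. After 60 min at 37 °C in CO2, cells in the filter were hematoxylin-stained and migration distance was measured in five random fields.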

Series [14] relates to PBMC. The series is described as follows: Immunomodulatory activity in human PBMC assessed as inhibition of phytohemagglutinin-stimulated IL2 release after 18 hrs by ELISA. The series is classed as functional, cell-based. The essentials: as §3
Series [15] concerns PBMC. As to the kind of experiment: Immunomodulatory activity in human PBMC assessed as inhibition of phytohemagglutinin-stimulated IL4 release after 18 hrs by ELISA. The class given is functional, cell-based. The method in brief: as §3
Series [16] relates to PBMC. The series is described as follows: Immunomodulatory activity in human PBMC assessed as inhibition of phytohemagglutinin-stimulated IFN-gamma release after 18 hrs by ELISA. The class given is functional, cell-based. The essentials: as §3
Series [17] deals with PBMC. As to the kind of experiment: cells. The note with it: Homo sapiens.
A short description of series [18]: Immunomodulatory activity in MNC assessed as suppression of phagocytosis activity at 3.1 ug/mL after 30 mins by luminol-enhanced chemiluminescence assay.
The subject of series [19] is Neutrophil. The series is described as follows: Immunomodulatory activity in polymorphoneutrophils assessed as suppression of phagocytosis activity at 3.1 ug/mL after 30 mins by luminol-enhanced chemiluminescence assay.
The test system of series [20] is Neutrophil. The series is described as follows: Immunomodulatory activity in polymorphoneutrophils assessed as inhibition of fMLP-induced cellular chemotaxis at 25 ug/mL after 1 hr using hematoxylin staining by light microscopy. The class given is functional. The method in brief: as §4
Series [21] has as its system Neutrophil. As to the kind of experiment: Immunomodulatory activity in polymorphoneutrophils assessed as inhibition of fMLP-induced cellular chemotaxis at 2.5 ug/mL pre-incubated 1 hr before fMLP challenge measured after 1 hr using hematoxylin staining by light microscopy. The class given is functional. The method in brief: as §4
For series [22], the system named is Neutrophil. As to the kind of experiment: Immunomodulatory activity in polymorphoneutrophils assessed as inhibition of fMLP-induced cellular chemotaxis at 5 ug/mL pre-incubated 1 hr before fMLP challenge measured after 1 hr using hematoxylin staining by light microscopy. The series is classed as functional. The essentials:
as §4

A short description of series [23]: Immunomodulatory activity in MNC assessed as inhibition of reactive oxygen species release at 25 ug/mL after 30 mins by luminol-enhanced chemiluminescence assay. The class given is functional. Details: scale not given: the % may be the effect or the level left. The essentials: as §2
Series [24] in a line: Immunomodulatory activity in MNC assessed as stimulation of reactive oxygen species release at 3.1 ug/mL after 30 mins by luminol-enhanced chemiluminescence assay. The class given is functional. The essentials: as §2
The nature of series [25]: Immunomodulatory activity in MNC assessed as inhibition of reactive oxygen species release at 50 ug/mL after 30 mins by luminol-enhanced chemiluminescence assay. The series is classed as functional. The arrangement: scale not given: the % may be the effect or the level left. The method in brief:
as §2

For series [26], the system named is PBMC. As to the kind of experiment: Immunomodulatory activity in human PBMC assessed as inhibition of phytohemagglutinin-induced T-cell proliferation at 3.1 ug/mL after 72 hrs by [3H]thymidine incorporation assay. The class given is functional. The essentials:
as §1

For series [27], the system named is PBMC. As to the kind of experiment: Immunomodulatory activity in human PBMC assessed as inhibition of phytohemagglutinin-induced T-cell proliferation at 6.125 ug/mL after 72 hrs by [3H]thymidine incorporation assay. The class given is functional. The essentials: as §1

Values after ≈ are worked out from the molar mass of the structure shown.

`CC(C)=CCc1c(O)c(CC=C(C)C)c2oc3c(O)cc(O)cc3c(=O)c2c1O` [STAUDTIIXANTHONE A]: in the series on PBMC [1], the inhibition (usually the percentage by which the read-out fell short of the control) at 12.5 µg/mL is 94.3%. Also, the Activity entry in the series on Neutrophil [2] was “Dose-dependent effect”; in [3] it was “Dose-dependent effect”; in series [4], “Non-toxic”; in [5], “Non-toxic”; in series [6], “Non-toxic”; with PBMC [7] it was 528.5 pg/mL. Besides, the Activity in the series with PBMC [8] turned out to be 120.5 pg/mL; with PBMC [9] it was 4033.7 pg/mL; in series [18] it was 73%; with Neutrophil [19], 73%. Also, the inhibition at 0.5 µg/mL with PBMC [10] came out at 68.2%; in the series on PBMC [11], 62.5%. Besides, the inhibition at 1 µg/mL in the series with PBMC [12] was 88.1%. For the same molecule, in the series with Neutrophil [13], the “inhibition (INH)” value came out at 27%. Moreover, the inhibition result with PBMC [14], in the series with PBMC [15] and in the series on PBMC [16] was “Dose-dependent effect” each time. Besides, half-maximal inhibition in the series with PBMC [17] (IC50) required 6.2 µg/mL (≈ 15.6 µM).
On to `CC(C)=CCc1c2c(c(O)c3c(=O)c4cc(O)cc(O)c4oc13)C=CC(C)(C)O2` [STAUDTIIXANTHONE B], for which, in the series on PBMC [1], the inhibition at 12.5 µg/mL came to 97.1%. Besides, the Activity entry in the series on Neutrophil [2] was “Dose-dependent effect”; in [3], “Dose-dependent effect”; in [4] it was “Non-toxic”; in [5] it was “Non-toxic”; in series [6] it was “Non-toxic”; in the series with PBMC [7], 528.5 pg/mL. For the same molecule, the Activity in the series with PBMC [8] is 120.5 pg/mL; in the series with PBMC [9], 4033.7 pg/mL. The “inhibition (INH)” value in the series on Neutrophil [13] was 27%. Further, the inhibition result in the series with PBMC [14], with PBMC [15] and with PBMC [16] was “Dose-dependent effect” in each case. Moreover, half-maximal inhibition with PBMC [17] (IC50) was put at 6.4 µg/mL (≈ 16.2 µM).
For the molecule `CC(C)=CCc1c2c(c3oc4c(O)cc(O)cc4c(=O)c3c1O)C=CC(C)(C)O2` [STAUDTIIXANTHONE C], the Activity entry in the series with Neutrophil [2] was “Dose-dependent effect”; in series [3], “Dose-dependent effect”; in series [4] it was “Non-toxic”; in series [5], “Non-toxic”; in series [6] it was “Non-toxic”; in the series on PBMC [7], 528.5 pg/mL. Further, the Activity in the series on PBMC [8] worked out at 120.5 pg/mL; with PBMC [9], 4033.7 pg/mL. The “inhibition (INH)” value in the series on Neutrophil [13] is 27%. Also, in the series on Neutrophil [20], the inhibition at 25 µg/mL is 46%. Further, the inhibition at 2.5 µg/mL with Neutrophil [21] was 36.4%. The inhibition at 5 µg/mL in the series with Neutrophil [22] worked out at 42.2%. Further, the inhibition result in the series with PBMC [14], in the series on PBMC [15] and in the series on PBMC [16] was “Dose-dependent effect” throughout. The midpoint of inhibition in the series with PBMC [17], the IC50, lay at 12.7 µg/mL (≈ 32.2 µM).
As for `COc1cc2oc3c4c(cc(O)c3c(=O)c2c2c1OC(C)(C)CC2)OC(C)(C)CC4` [STAUDTIIXANTHONE D], the Activity is 59% in series [23]; 24% in series [24]; 70% in [25]; “Dose-dependent effect” in the series with Neutrophil [2]; “Dose-dependent effect” in [3]; “Non-toxic” in series [4]. The Activity entry in series [5] is “Non-toxic”; in series [6] it was “Non-toxic”; with PBMC [7], 528.5 pg/mL; with PBMC [8], 120.5 pg/mL; with PBMC [9], 4033.7 pg/mL. Besides, the inhibition at 3.1 µg/mL in the series on PBMC [26] was 44.9%. The inhibition at 6.125 µg/mL in the series with PBMC [27] was 70.4%. Moreover, the “inhibition (INH)” value in the series on Neutrophil [13] was 27%. Further, the IC50 (usually the midpoint of a concentration-inhibition curve) in the series on PBMC [17] was 3.7 µg/mL (≈ 9.01 µM).
